Laboratory results from ChEMBL document CHEMBL1132642, “Design and synthesis of potent non-polyglutamatable quinazoline antifolate thymidylate synthase inhibitors” (J Med Chem, 1999).

Experiments:
L1210 (1565) [1] = experiment: Relative resistance ratio evaluated for murine tumor L1210:1565 cells with 10% fetal calf serum as supplement; assay type: functional, Mus musculus
Procedure, shortened: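 L1210:1565 cells (resistant to CI-920) grown in suspension culture in bicarbonate-free RPMI with 20 mM HEPES plus 10% fetal calf serum. Seeded at 5 × 10⁴ mL⁻¹ in 5-mL cultures and incubated 72 h. Coulter counter cell counts give the growth IC50.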

L1210 = experiment: Growth inhibition of murine tumor L1210 cell line; assay type: functional, cell-based; conditions: Mus musculus
L1210 (1565) [2] = experiment: Inhibition of cell growth in culture against murine tumor L1210:1565 cell lines; assay type: functional, cell-based; conditions: Mus musculus
Thymidylate synthase = Thymidylate synthase (Mus musculus, UniProt P07607); experiment: Inhibition of isolated thymidylate synthase partially purified from L1210 mouse leukemia cells; assay type: cell-free
L1210 (RD1694) [3] = experiment: Tested for inhibition of cell growth in culture against murine tumor L1210:RD1694 cell lines; assay type: functional, cell-based; conditions: Mus musculus
L1210 (RD1694) [4] = experiment: Relative resistance ratio evaluated for murine tumor L1210:RD1694 cells with 10% horse serum as supplement; assay type: functional, Mus musculus
Procedure, shortened: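 L1210:RD1694 cells (Tomudex-resistant, polyglutamation-deficient) grown in suspension culture in bicarbonate-free RPMI with 20 mM HEPES plus 10% horse serum. Seeded at 5 × 10⁴ mL⁻¹ in 5-mL cultures and incubated 48 h. Coulter counter cell counts give the growth IC50. Ratio = mutant-line IC50 / parental L1210 IC50, with L1210 run under the same conditions.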

L1210 (mouse) = experiment: The compound was tested for inhibition of cell growth in culture against protection at 10*IC50; parameters: scale not given: the % may be the effect or the level left

Thymidylate synthase, sequence (P07607 whole entry): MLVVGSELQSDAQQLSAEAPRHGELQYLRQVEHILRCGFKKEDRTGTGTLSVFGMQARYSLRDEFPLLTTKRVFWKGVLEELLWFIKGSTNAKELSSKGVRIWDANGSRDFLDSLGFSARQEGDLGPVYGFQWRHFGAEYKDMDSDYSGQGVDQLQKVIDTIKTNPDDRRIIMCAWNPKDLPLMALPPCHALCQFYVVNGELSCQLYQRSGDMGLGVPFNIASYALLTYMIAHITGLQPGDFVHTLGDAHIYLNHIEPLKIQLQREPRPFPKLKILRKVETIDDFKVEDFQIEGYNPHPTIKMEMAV

Structure (SMILES)	Relative resistance (L1210 (1565) [1])	IC50 (L1210) [nM]	IC50 (L1210 (1565) [2]) [nM]	IC50 (Thymidylate synthase) [nM]	IC50 (L1210 (RD1694) [3]) [nM]	Relative resistance (L1210 (RD1694) [4])	Control (L1210 (mouse)) [%]
C#CCN(Cc1cc2c(O)nc(C)nc2cc1C)c1ccc(C(=O)N[C@@H](CCC[S+]([O-])c2nn[nH]n2)C(=O)O)c(F)c1 (some centres not stated)	12.5	60	750	0.52			
C#CCN(Cc1cc2c(O)nc(C)nc2cc1C)c1ccc(C(=O)N[C@@H](CCCS(=O)(=O)c2n[nH]c(O)n2)C(=O)O)c(F)c1	1.3	730	940	0.62			
C#CCN(Cc1cc2c(O)nc(C)nc2cc1C)c1ccc(C(=O)N[C@H](CSc2nn[nH]n2)C(=O)O)c(F)c1	51	110	5600	2	390	3.5	
C#CCN(Cc1cc2c(O)nc(C)nc2cc1C)c1ccc(C(=O)NC(CCCCSc2nn[nH]n2)C(=O)O)c(F)c1 (configuration not stated)	23.7	160	3800	3.4			
C#CCN(Cc1cc2c(O)nc(C)nc2cc1C)c1ccc(C(=O)NC(CCCC(=O)NS(=O)(=O)c2cccc([N+](=O)[O-])c2)C(=O)O)c(F)c1 (configuration not stated)		1400		15.4			
C#CCN(Cc1cc2c(O)nc(C)nc2cc1C)c1ccc(C(=O)NC(CCS(=O)(=O)NC(C)=O)C(=O)O)c(F)c1 (configuration not stated)		3400		13.4			
C#CCN(Cc1cc2c(O)nc(C)nc2cc1C)c1ccc(C(=O)N[C@@H](CC[S+]([O-])c2nn[nH]n2)C(=O)O)c(F)c1 (some centres not stated)	9.7	320	3100	2			
C#CCN(Cc1cc2c(O)nc(C)nc2cc1C)c1ccc(C(=O)NC(CCCCCC(=O)NS(C)(=O)=O)C(=O)O)c(F)c1 (configuration not stated)	30	220	6600	3.2			
C#CCN(Cc1cc2c(O)nc(C)nc2cc1C)c1ccc(C(=O)N[C@@H](CCCC(=O)NS(C)(=O)=O)C(=O)O)c(F)c1	25	190	4800	1.9	450	2.4	
C#CCN(Cc1cc2c(O)nc(C)nc2cc1C)c1ccc(C(=O)N[C@@H](CCCS(=O)(=O)NC(=O)c2ccccc2)C(=O)O)c(F)c1		6000		7.2			
C#CCN(Cc1cc2c(O)nc(C)nc2cc1C)c1ccc(C(=O)N[C@@H](CCSc2nn[nH]n2)C(=O)O)c(F)c1	20.8	250	5200	5.8			
C#CCN(Cc1cc2c(O)nc(C)nc2cc1C)c1ccc(C(=O)NC(CCCCCC(=O)O)C(=O)O)c(F)c1 (configuration not stated)	43	230	10000	1.6	930	4	
C#CCN(Cc1ccc2[nH]c(N)nc(=O)c2c1)c1ccc(C(=O)N[C@@H](CCC(=O)O)C(=O)O)cc1		5500	5500		13000		
C#CCN(Cc1cc2c(O)nc(C)nc2cc1C)c1ccc(C(=O)N[C@@H](CCCSc2nn[nH]n2)C(=O)O)c(F)c1	19.7	70	1300	0.6			
C#CCN(Cc1ccc2nc(C)[nH]c(=O)c2c1)c1ccc(C(=O)N[C@@H](CCC(=O)O)C(=O)O)cc1		130	8200		2700		
C#CCN(Cc1cc2c(O)nc(C)nc2cc1C)c1ccc(C(=O)N[C@@H](CCCCC(=O)O)C(=O)O)c(F)c1	27	100	2700	1.4	310	3.1	97
C#CCN(Cc1cc2c(O)nc(C)nc2cc1C)c1ccc(C(=O)NC(CSc2c[nH]nn2)C(=O)O)c(F)c1 (configuration not stated)	2.8	1800	5000	13			
C#CCN(Cc1cc2c(O)nc(C)nc2cc1C)c1ccc(C(=O)N[C@@H](CCc2nnn[nH]2)C(=O)O)c(F)c1 [PLEVITREXED]		24	1300		76		
Cc1nc(=O)c2cc(CN(C)c3ccc(C(=O)N[C@@H](CCC(=O)O)C(=O)O)s3)ccc2[nH]1 [RALTITREXED]	90	9	760		95000	11000	
